# ChEMBL document CHEMBL2413043, “5-Nitro-2-furfuriliden derivatives as potential anti-Trypanosoma cruzi agents: design, synthesis, bioactivity evaluation, cytotoxicity and exploratory data analysis” (Bioorg Med Chem, 2013)
# Columns and labels:
# [1] = system: Trypanosoma cruzi; assay: Antitrypanosomal activity against epimastigotes of Trypanosoma cruzi Y assessed as parasite growth inhibition after 5 days by spectrophotometric analysis; assay type: functional, organism-based; settings: for IC50: Trypanosoma cruzi, Y, 120 h
# In short: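 Stationary-phase epimastigotes (10-day culture, 28 °C) diluted in LIT medium with 10% fetal calf serum to 2.0 x 10^6 parasites/mL. Compounds dissolved in DMSO (final ≤1.0%), 0.25–180.0 µM, incubated 28 °C for 5 days. Growth read at A580 versus day 0 and untreated controls as percent growth inhibition. Triplicates; IC50 by sigmoid dose–response fit, at least five concentrations.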
# [2] = Selectivity index, ratio of IC50 for human FN1 fibroblasts to IC50 for epimastigotes of Trypanosoma cruzi Y
# In short: (§1)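 Selectivity index taken as IC50 in the mammalian cell line (J774 or FN1) divided by IC50 against Y-strain epimastigotes.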
# [3] = Cytotoxicity against human FN1 fibroblasts after 24 hrs by MTT assay
# In short: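 Human FN1 fibroblasts kept in RPMI 1640 with 10% FBS at 37 °C, 5% CO2. Plated in triplicate at 1 x 10^4 cells/well, incubated overnight, then treated 24 h with 12.5–200 µM. MTT at 5 mg/mL for 2 h, formazan dissolved in 0.1 N HCl in isopropanol, absorbance at 540 nm, IC50 determined.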
# [4] = system: J774; assay: Cytotoxicity against mouse J774 cells after 48 hrs by MTT assay; assay type: cell-based; settings: J774, 48 h
# In short: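 J774 murine macrophages in RPMI 1640 with 10% FBS, 37 °C, 5% CO2. Seeded at 1.0 x 10^4 cells/well in RPMI 1640 with 5% heat-inactivated fetal calf serum, attached 24 h. Exposed 48 h to 0.8–400.0 µM. MTT at 0.4 mg/mL final for 3 h at 37 °C, formazan in DMSO, A595. IC50 is the mean of six experiments, sigmoid fit, at least five concentrations.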
# [5] = Selectivity index, ratio of IC50 for mouse J774 cells to IC50 for epimastigotes of Trypanosoma cruzi Y; assay type: toxicity, cell-based; settings: read-out: Ratio IC50; in short: as §1
# [6] = system: Trypanosoma cruzi; assay: Ratio of nifurtimox IC50 to compound IC50 for epimastigotes of Trypanosoma cruzi Y; assay type: functional
Compound,log(1/C) [1],IC50 [1] [µM],Ratio IC50 [2],IC50 [3] [µM],IC50 [4] [µM],selectivity ratio [5],Ratio IC50 [6]
O=C(N/N=C/c1ccc([N+](=O)[O-])o1)c1ccc(C(F)(F)F)cc1,5.35,4.42,–,–,–,–,–
N#Cc1ccc(C(=O)N/N=C/c2ccc([N+](=O)[O-])o2)cc1,4.9,12.5,–,–,–,–,–
CC(=O)N1N=C(c2ccc(C#N)cc2)OC1c1ccc([N+](=O)[O-])o1 (centres undefined),4.87,13.4,–,–,–,–,–
COc1ccc(C2=NN(C(C)=O)C(c3ccc([N+](=O)[O-])o3)O2)cc1 (centres undefined),5.03,9.26,–,–,–,–,–
Cc1ccc(C(=O)N/N=C/c2ccc([N+](=O)[O-])o2)cc1,5.43,3.71,–,–,–,–,–
CC(=O)N1N=C(c2ccc(C)cc2)OC1c1ccc([N+](=O)[O-])o1 (centres undefined),5.01,9.84,–,–,–,–,–
CCCCc1ccc(C2=NN(C(C)=O)C(c3ccc([N+](=O)[O-])o3)O2)cc1 (centres undefined),5.08,8.27,22.49,186,> 400,> 48,–
CC(=O)N1N=C(c2ccccc2)OC1c1ccc([N+](=O)[O-])o1 (centres undefined),4.99,10.2,–,–,–,–,–
CCCCc1ccc(C(=O)N/N=C/c2ccc([N+](=O)[O-])o2)cc1,5.98,1.05,93.33,98,28.1,26.7,3
O=C(N/N=C/c1ccc([N+](=O)[O-])o1)c1ccccc1,5.35,4.44,–,–,–,–,–
CC1CS(=O)(=O)CCN1/N=C/c1ccc([N+](=O)[O-])o1 (centres undefined) [NIFURTIMOX],–,–,>53,> 200,280,74.2,–
O=C(N/N=C/c1ccc([N+](=O)[O-])o1)c1ccc(Cl)cc1,5.39,4.03,>49.63,> 200,57.1,14.2,–
CC(=O)N1N=C(c2ccc(Cl)cc2)OC1c1ccc([N+](=O)[O-])o1 (centres undefined),4.94,11.5,>17,> 200,> 400,> 34,–
O=C(Cn1ccnc1[N+](=O)[O-])NCc1ccccc1 [BENZNIDAZOLE],–,22.7,>9,> 200,> 400,> 18,–
COc1ccc(C(=O)N/N=C/c2ccc([N+](=O)[O-])o2)cc1,5.4,3.94,–,–,–,–,–
CC(=O)N1N=C(c2ccc([N+](=O)[O-])cc2)OC1c1ccc([N+](=O)[O-])o1 (centres undefined),4.85,13.9,>14,> 200,114,8.21,–
O=C(N/N=C/c1ccc([N+](=O)[O-])o1)c1ccc([N+](=O)[O-])cc1,5.02,9.45,18.83,178,79.1,8.37,–
O=C(N/N=C/c1ccc([N+](=O)[O-])o1)c1ccc(I)cc1,5.49,3.21,–,–,–,–,–
O=C(N/N=C/c1ccc([N+](=O)[O-])o1)c1ccc(Br)cc1,5.42,3.74,–,–,–,–,–
CC(=O)N1N=C(c2ccc(I)cc2)OC1c1ccc([N+](=O)[O-])o1 (centres undefined),4.93,11.5,–,–,–,–,–
CC(=O)N1N=C(c2ccc(C(F)(F)F)cc2)OC1c1ccc([N+](=O)[O-])o1 (centres undefined),4.95,11.1,–,–,–,–,–
CC(=O)N1N=C(c2ccc(Br)cc2)OC1c1ccc([N+](=O)[O-])o1 (centres undefined),5.01,9.59,–,–,–,–,–
